IC50 data for six molecules are collected here from ChEMBL document CHEMBL1158088, “Bioactive triterpene glycosides from the sea cucumber Holothuria fuscocinerea” (J Nat Prod, 2006).

One experiment has as its system Bel-7402. Description: Cytotoxicity against human Bel-7402 cells after 72 hrs by sulforhodamine B assay. The settings on record: Bel-7402, 72 h. It is filed as functional, cell-based. Put shortly: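 BEL-7402 human hepatoma cells treated 72 h; cell protein measured by sulforhodamine B assay. IC50 taken from dose–response curves as concentration causing 50% drop in absorption relative to control cells. Means ± SD of three independent experiments, triplicate wells per concentration. 10-Hydroxycamptothecine served as positive control.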

The test system of a further experiment is HL-60. Description: Cytotoxicity against human HL-60 cells after 72 hrs by MTT assay. The experiment is classed as functional, cell-based. The settings on record: HL-60, 72 h. In outline:
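HL-60 human leukemia cells exposed to glycosides for 72 h; viability read by MTT colorimetric assay in 96-well microplates. Dose–response curves plotted; IC50 = concentration giving 50% reduction of absorption versus control cells. Three independent experiments, each concentration in triplicate wells; mean ± SD. 10-Hydroxycamptothecine as positive control.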
For orientation: Formazan colour is commonly taken as a measure of viable cells.

The term IC50 denotes the concentration that gives 50% inhibition. The low end stands for higher potency, the high end for lower potency.

As to `CO[C@@H]1[C@@H](O)[C@H](O[C@@H]2[C@@H](O)[C@H](O[C@H]3[C@H](O)[C@@H](O)[C@H](O[C@H]4[C@H](O[C@H]5CC[C@]6(C)C7=C[C@H](O)[C@@]89C(=O)O[C@@](C)(C%10CCC(C)(C)O%10)[C@@]8(O)CC[C@@]9(C)[C@@H]7CC[C@H]6C5(C)C)OC[C@@H](OS(=O)(=O)O)[C@@H]4O)O[C@@H]3C)O[C@H](CO)[C@H]2O)O[C@H](CO)[C@H]1O` (some centres not stated) [HOLOTHURIN A], the IC50 in the experiment on Bel-7402 stood at 0.76 µM; in the experiment with HL-60, 4.42 µM.
Taken in the same sequence, the figures for `CO[C@@H]1[C@@H](O)[C@H](O[C@@H]2[C@@H](O)[C@H](O[C@H]3[C@H](O)[C@@H](O)[C@H](O[C@H]4[C@H](O[C@H]5CC[C@]6(C)C7=C[C@H](O)[C@@]89C(=O)O[C@@](C)(C(=O)CCC(C)C)[C@H]8CC[C@@]9(C)[C@@H]7CC[C@H]6C5(C)C)OC[C@@H](OS(=O)(=O)O)[C@@H]4O)O[C@@H]3C)O[C@H](CO)[C@H]2O)O[C@H](CO)[C@H]1O` [FUSCOCINEROSIDE B] were 2.64 µM and 3.75 µM.
Taken in the same sequence, the figures for `CC[C@@]1(O)C(=O)OCc2c1cc1n(c2=O)Cc2cc3cc(O)ccc3nc2-1` [HYDROXYCAMPTOTHECIN] were 0.28 µM and 0.41 µM.
As for `CO[C@@H]1[C@@H](O)[C@H](O[C@@H]2[C@@H](O)[C@H](O[C@H]3[C@H](O)[C@@H](O)[C@H](O[C@H]4[C@H](O[C@H]5CC[C@]6(C)C7=C[C@H](O)[C@@]89C(=O)O[C@@](C)(C(=O)CCC(C)(C)OC(C)=O)[C@H]8CC[C@@]9(C)[C@@H]7CC[C@H]6C5(C)C)OC[C@@H](OS(=O)(=O)O)[C@@H]4O)O[C@@H]3C)O[C@H](CO)[C@H]2O)O[C@H](CO)[C@H]1O` [FUSCOCINEROSIDE A], the figures for the 50% inhibitory concentration (IC50) in the experiment with Bel-7402 and with HL-60 were 5.58 µM and 6.21 µM, respectively.
On the same counts, the results for `CO[C@@H]1[C@@H](O)[C@H](O[C@@H]2[C@@H](O)[C@H](O[C@H]3[C@H](O)[C@@H](O)[C@H](O[C@H]4[C@H](O[C@H]5CC[C@]6(C)C7=C[C@H](O)[C@@]89C(=O)O[C@@](C)(CCCC(C)C)[C@H]8CC[C@@]9(C)[C@@H]7CC[C@H]6C5(C)C)OC[C@@H](OS(=O)(=O)O)[C@@H]4O)O[C@@H]3C)O[C@H](CO)[C@H]2O)O[C@H](CO)[C@H]1O` [PERVICOSIDE C] are 0.66 µM and 4.48 µM.
On the same counts, the results for `CO[C@@H]1[C@@H](O)[C@H](O[C@@H]2[C@@H](O)[C@H](O[C@H]3[C@H](O)[C@@H](O)[C@H](O[C@H]4[C@H](O[C@H]5CC[C@]6(C)C7=C[C@H](O)[C@@]89C(=O)O[C@@](C)(C%10CCC(C)(C)O%10)[C@H]8CC[C@@]9(C)[C@@H]7CC[C@H]6C5(C)C)OC[C@@H](OS(=O)(=O)O)[C@@H]4O)O[C@@H]3C)O[C@H](CO)[C@H]2O)O[C@H](CO)[C@H]1O` (some centres not stated) [FUSCOCINEROSIDE C] are 0.58 µM and 0.88 µM.
